One experiment relates to Mus musculus. Description: Immunostimulatory activity in C57BL/6 mouse assessed as increase in serum IL12 level at 1 mg/kg, sc after 2 hrs by ELISA. Format: functional, organism-based. More on the design: dose 1 mg/kg. In short, it runs like this: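 Female C57BL/6 mice (n=3) received a single subcutaneous agonist dose of 1 mg/kg. Blood was taken by retro-orbital bleeding 2 h later, and serum IL-12 was measured by sandwich ELISA. Values are the mean of three mice ± SD.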
In general terms: ELISA stands for enzyme-linked immunosorbent assay.

For experiment [1], the target named is T1, Toll-like receptor 9 (Homo sapiens) (UniProt Q9NR96).
T1 sequence (whole entry): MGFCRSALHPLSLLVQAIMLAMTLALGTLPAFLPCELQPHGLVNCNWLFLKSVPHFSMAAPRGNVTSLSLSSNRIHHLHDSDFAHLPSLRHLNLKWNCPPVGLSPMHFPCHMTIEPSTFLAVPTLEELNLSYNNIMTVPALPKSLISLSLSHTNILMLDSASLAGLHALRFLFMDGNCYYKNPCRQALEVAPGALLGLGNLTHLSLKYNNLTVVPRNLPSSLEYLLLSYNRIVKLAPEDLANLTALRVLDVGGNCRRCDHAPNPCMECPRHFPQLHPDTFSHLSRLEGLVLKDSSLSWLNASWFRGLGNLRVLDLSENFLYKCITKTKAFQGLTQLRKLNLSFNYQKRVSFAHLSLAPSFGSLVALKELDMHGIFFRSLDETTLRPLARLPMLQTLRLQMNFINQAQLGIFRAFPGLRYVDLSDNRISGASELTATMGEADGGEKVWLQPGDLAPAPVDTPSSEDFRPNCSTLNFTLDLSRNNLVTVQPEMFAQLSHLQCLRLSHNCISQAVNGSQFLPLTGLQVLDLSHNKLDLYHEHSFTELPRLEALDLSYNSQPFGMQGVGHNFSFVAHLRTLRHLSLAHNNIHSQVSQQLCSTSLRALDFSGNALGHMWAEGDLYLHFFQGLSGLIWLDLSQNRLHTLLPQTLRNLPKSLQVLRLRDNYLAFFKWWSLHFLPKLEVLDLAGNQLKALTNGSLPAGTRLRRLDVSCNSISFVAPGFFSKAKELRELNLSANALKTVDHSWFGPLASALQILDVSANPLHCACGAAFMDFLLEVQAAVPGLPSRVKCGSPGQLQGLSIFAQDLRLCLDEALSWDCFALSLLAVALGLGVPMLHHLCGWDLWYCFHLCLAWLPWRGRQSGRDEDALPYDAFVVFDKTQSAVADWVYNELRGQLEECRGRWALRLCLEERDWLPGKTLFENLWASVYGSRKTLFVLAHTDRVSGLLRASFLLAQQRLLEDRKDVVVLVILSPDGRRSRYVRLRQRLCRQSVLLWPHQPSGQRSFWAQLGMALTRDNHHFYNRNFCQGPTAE
Description: Induction of TLR9-mediated immune stimulation in human PBMC assessed as MCP1 production at 10 ug/ml after 24 hrs by luminex multiplex assay (RVb = 0.08 +/- 0.02 ng/ml).

Experiment [2] has as its target T1, Toll-like receptor 9 (Homo sapiens). Description: Induction of TLR9-mediated immune stimulation in human PBMC assessed as IL6 production at 10 ug/ml after 24 hrs by luminex multiplex assay (RVb = 0.01 ng/ml).

The structures appear in SMILES notation. Active and inactive are the calls of the source. The calls are words filed in the database; no cut-off is given here.

As for `Cc1cn([C@H]2C[C@H](OCCC(O)CCOP(=O)(S)O[C@H]3C[C@H](n4cc(C)c(=O)[nH]c4=O)O[C@@H]3COP(=O)(S)O[C@H]3[C@@H](O)[C@H](n4ccc(N)nc4=O)O[C@@H]3COP(=O)(S)O[C@H]3C[C@H](n4cc(C)c(=O)[nH]c4=O)O[C@@H]3COP(=O)(S)O[C@H]3C[C@H](n4cc(C)c(=O)[nH]c4=O)O[C@@H]3COP(=O)(S)O[C@H]3C[C@H](n4ccc5c(=O)[nH]c(N)nc54)O[C@@H]3COP(=O)(S)O[C@H]3[C@@H](O)[C@H](n4ccc(N)nc4=O)O[C@@H]3COP(=O)(S)O[C@H]3C[C@H](n4cc(C)c(=O)[nH]c4=O)O[C@@H]3COP(=O)(S)O[C@H]3[C@@H](O)[C@H](n4cnc5c(=O)[nH]c(N)nc54)O[C@@H]3COP(=O)(S)O[C@H]3C[C@H](n4cc(C)c(=O)[nH]c4=O)O[C@@H]3COP(=O)(S)O[C@H]3[C@@H](O)[C@H](n4ccc(N)nc4=O)O[C@@H]3COP(=O)(S)O[C@H]3C[C@H](n4cc(C)c(=O)[nH]c4=O)O[C@@H]3CO)[C@@H](COP(=O)(S)O[C@H]3[C@@H](O)[C@H](n4ccc(N)nc4=O)O[C@@H]3COP(=O)(S)O[C@H]3C[C@H](n4cc(C)c(=O)[nH]c4=O)O[C@@H]3COP(=O)(S)O[C@H]3C[C@H](n4cc(C)c(=O)[nH]c4=O)O[C@@H]3COP(=O)(S)O[C@H]3C[C@H](n4ccc5c(=O)[nH]c(N)nc54)O[C@@H]3COP(=O)(S)O[C@H]3[C@@H](O)[C@H](n4ccc(N)nc4=O)O[C@@H]3COP(=O)(S)O[C@H]3C[C@H](n4cc(C)c(=O)[nH]c4=O)O[C@@H]3COP(=O)(S)O[C@H]3[C@@H](O)[C@H](n4cnc5c(=O)[nH]c(N)nc54)O[C@@H]3COP(=O)(S)O[C@H]3C[C@H](n4cc(C)c(=O)[nH]c4=O)O[C@@H]3COP(=O)(S)O[C@H]3[C@@H](O)[C@H](n4ccc(N)nc4=O)O[C@@H]3COP(=O)(S)O[C@H]3C[C@H](n4cc(C)c(=O)[nH]c4=O)O[C@@H]3CO)O2)c(=O)[nH]c1=O` (some centres undefined), the outcome in the experiment with Mus musculus was Active. The Activity in experiment [1] amounted to 0.64 ng/mL; in experiment [2], 0.47 ng/mL.
Turning to `Cc1cn([C@H]2C[C@H](O[C@H]3C[C@@H](O)C[C@@H](OP(=O)(S)O[C@H]4C[C@H](n5cc(C)c(=O)[nH]c5=O)O[C@@H]4COP(=O)(S)O[C@H]4[C@@H](O)[C@H](n5ccc(N)nc5=O)O[C@@H]4COP(=O)(S)O[C@H]4C[C@H](n5cc(C)c(=O)[nH]c5=O)O[C@@H]4COP(=O)(S)O[C@H]4C[C@H](n5cc(C)c(=O)[nH]c5=O)O[C@@H]4COP(=O)(S)O[C@H]4C[C@H](n5ccc6c(=O)[nH]c(N)nc65)O[C@@H]4COP(=O)(S)O[C@H]4[C@@H](O)[C@H](n5ccc(N)nc5=O)O[C@@H]4COP(=O)(S)O[C@H]4C[C@H](n5cc(C)c(=O)[nH]c5=O)O[C@@H]4COP(=O)(S)O[C@H]4[C@@H](O)[C@H](n5cnc6c(=O)[nH]c(N)nc65)O[C@@H]4COP(=O)(S)O[C@H]4C[C@H](n5cc(C)c(=O)[nH]c5=O)O[C@@H]4COP(=O)(S)O[C@H]4[C@@H](O)[C@H](n5ccc(N)nc5=O)O[C@@H]4COP(=O)(S)O[C@H]4C[C@H](n5cc(C)c(=O)[nH]c5=O)O[C@@H]4CO)C3)[C@@H](COP(=O)(S)O[C@H]3[C@@H](O)[C@H](n4ccc(N)nc4=O)O[C@@H]3COP(=O)(S)O[C@H]3C[C@H](n4cc(C)c(=O)[nH]c4=O)O[C@@H]3COP(=O)(S)O[C@H]3C[C@H](n4cc(C)c(=O)[nH]c4=O)O[C@@H]3COP(=O)(S)O[C@H]3C[C@H](n4ccc5c(=O)[nH]c(N)nc54)O[C@@H]3COP(=O)(S)O[C@H]3[C@@H](O)[C@H](n4ccc(N)nc4=O)O[C@@H]3COP(=O)(S)O[C@H]3C[C@H](n4cc(C)c(=O)[nH]c4=O)O[C@@H]3COP(=O)(S)O[C@H]3[C@@H](O)[C@H](n4cnc5c(=O)[nH]c(N)nc54)O[C@@H]3COP(=O)(S)O[C@H]3C[C@H](n4cc(C)c(=O)[nH]c4=O)O[C@@H]3COP(=O)(S)O[C@H]3[C@@H](O)[C@H](n4ccc(N)nc4=O)O[C@@H]3COP(=O)(S)O[C@H]3C[C@H](n4cc(C)c(=O)[nH]c4=O)O[C@@H]3CO)O2)c(=O)[nH]c1=O` (some centres undefined), the result with Mus musculus was Active. Also, the Activity came to 8.45 ng/mL in experiment [1] and 0.67 ng/mL in experiment [2].
`Cc1cn([C@H]2C[C@H](OCC[C@H](O)COP(=O)(S)O[C@H]3C[C@H](n4cc(C)c(=O)[nH]c4=O)O[C@@H]3COP(=O)(S)O[C@H]3[C@@H](O)[C@H](n4ccc(N)nc4=O)O[C@@H]3COP(=O)(S)O[C@H]3C[C@H](n4cc(C)c(=O)[nH]c4=O)O[C@@H]3COP(=O)(S)O[C@H]3C[C@H](n4cc(C)c(=O)[nH]c4=O)O[C@@H]3COP(=O)(S)O[C@H]3C[C@H](n4ccc5c(=O)[nH]c(N)nc54)O[C@@H]3COP(=O)(S)O[C@H]3[C@@H](O)[C@H](n4ccc(N)nc4=O)O[C@@H]3COP(=O)(S)O[C@H]3C[C@H](n4cc(C)c(=O)[nH]c4=O)O[C@@H]3COP(=O)(S)O[C@H]3[C@@H](O)[C@H](n4cnc5c(=O)[nH]c(N)nc54)O[C@@H]3COP(=O)(S)O[C@H]3C[C@H](n4cc(C)c(=O)[nH]c4=O)O[C@@H]3COP(=O)(S)O[C@H]3[C@@H](O)[C@H](n4ccc(N)nc4=O)O[C@@H]3COP(=O)(S)O[C@H]3C[C@H](n4cc(C)c(=O)[nH]c4=O)O[C@@H]3CO)[C@@H](COP(=O)(S)O[C@H]3[C@@H](O)[C@H](n4ccc(N)nc4=O)O[C@@H]3COP(=O)(S)O[C@H]3C[C@H](n4cc(C)c(=O)[nH]c4=O)O[C@@H]3COP(=O)(S)O[C@H]3C[C@H](n4cc(C)c(=O)[nH]c4=O)O[C@@H]3COP(=O)(S)O[C@H]3C[C@H](n4ccc5c(=O)[nH]c(N)nc54)O[C@@H]3COP(=O)(S)O[C@H]3[C@@H](O)[C@H](n4ccc(N)nc4=O)O[C@@H]3COP(=O)(S)O[C@H]3C[C@H](n4cc(C)c(=O)[nH]c4=O)O[C@@H]3COP(=O)(S)O[C@H]3[C@@H](O)[C@H](n4cnc5c(=O)[nH]c(N)nc54)O[C@@H]3COP(=O)(S)O[C@H]3C[C@H](n4cc(C)c(=O)[nH]c4=O)O[C@@H]3COP(=O)(S)O[C@H]3[C@@H](O)[C@H](n4ccc(N)nc4=O)O[C@@H]3COP(=O)(S)O[C@H]3C[C@H](n4cc(C)c(=O)[nH]c4=O)O[C@@H]3CO)O2)c(=O)[nH]c1=O` (some centres undefined): in the experiment with Mus musculus, the outcome was Active. In addition, the figures for the Activity in experiment [1] and in experiment [2] were 43.5 ng/mL and 0.73 ng/mL, respectively.

For the origin of these results see ChEMBL document CHEMBL1157912, “Impact of nature and length of linker incorporated in agonists on toll-like receptor 9-mediated immune responses” (J Med Chem, 2010).
